According to ChEMBL document CHEMBL5543129, “Peptide Inhibitor Targeting the Extraterminal Domain in BRD4 Potently Suppresses Breast Cancer Both In Vitro and In Vivo” (J Med Chem, 2024):
Active and inactive are the calls of the source.

How the values were obtained:
Format in all cases: functional, cell-based
MCF7 [1] = experiment: Inhibition of cell migration in human MCF7 cells at 10 uM incubated for 24 hrs by inverted microscopic assay
Procedure, shortened: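 Cells are seeded at 5 × 10^5/well and scratched at 80–90% confluence. They are kept in serum-free medium with peptide (10 μM); partner agents are JQ1 5 μM, iJMJD6 10 μM, or ICI 2.5 μM. Wound area is imaged by inverted microscope at 0 and 12 or 24 h. Wound closure % = (A0−A1)/A0 × 100. Three biological repeats.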

MCF7 [2] = experiment: Cytotoxicity against human MCF7 cells incubated for 1 week by CellTiter 96 Aqueous One Solution based assay; details: time 1.0 weeks
Procedure, shortened: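 Cells (2 × 10^3/well, DMEM + 10% FBS, 37 °C, 5% CO2) treated with a concentration gradient of peptide for 1 week. MTS reagent added for 1 h, absorbance read at 490 nm, EC50 derived.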

MCF7 [3] = experiment: Inhibition of colony formation in human MCF7 cells at 10 uM incubated for 2 weeks by crystal violet staining based assay
Procedure, shortened: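 Cells are seeded at 1 × 10^3/well and treated with peptide (10 μM) for 2 weeks, alone or with JQ1 5 μM, iJMJD6 10 μM, ICI 2.5 μM, or tamoxifen 3 μM (tamoxifen-resistant lines). Colonies are stained with crystal violet, dissolved in 10% acetic acid, and read at 590 nm. Three biological repeats.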

C[C@]12CC[C@@H]3c4ccc(O)cc4C[C@@H](CCCCCCCCC[S+]([O-])CCCC(F)(F)C(F)(F)F)[C@H]3[C@@H]1CC[C@@H]2O (stereo partly drawn)
active: inhibition (MCF7 [1]) | Activity (MCF7 [2]) | inhibition (MCF7 [3])
